# Source: ChEMBL document CHEMBL4689842, “EUbOPEN Chemogenomics Library wave 1” (2021)
# System: U2OS
# Assay: Multiplex assay against U2OS
# Type: toxicity, cell-based
# Details: human
# Method in brief: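 Cells stained live at seeding with Hoechst33342, BioTracker Green Microtubule Cytoskeleton Dye, MitoTracker Red and Annexin V Alexa Fluor 680 were imaged on a CQ1 microscope at 37°C and 5% CO2 after compound addition. Their classification by CellPathfinder machine-learning gating ran from Hoechst high-intensity objects versus normal cells, to healthy, pyknosed or fragmented nuclei among normal cells, to mitotic or apoptotic among pyknosed cells. Tubulin, mitochondrial-mass and membrane-permeability phenotypes are per cents of healthy-nucleus cells.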
# [1] = 12 h, 1 µM, compound concentration 1 uM, replicate 1
# [2] = 12 h, 1 µM, compound concentration 1 uM, replicate 2
# [3] = 12 h, 10 µM, compound concentration 10 uM, replicate 1
# [4] = 12 h, 10 µM, compound concentration 10 uM, replicate 2
# [5] = 24 h, 1 µM, compound concentration 1 uM, replicate 1
# [6] = 24 h, 1 µM, compound concentration 1 uM, replicate 2
# [7] = 24 h, 10 µM, compound concentration 10 uM, replicate 1
# [8] = 24 h, 10 µM, compound concentration 10 uM, replicate 2
# [9] = 48 h, 1 µM, compound concentration 1 uM, replicate 1
# [10] = 48 h, 1 µM, compound concentration 1 uM, replicate 2
# [11] = 48 h, 10 µM, compound concentration 10 uM, replicate 1
# [12] = 48 h, 10 µM, compound concentration 10 uM, replicate 2
compound,measurement,setting,value
O=C(c1cc2c(cc1F)OC(c1ccc(F)cc1)(c1ccc(Cl)cc1Cl)O2)N1CCOCC1 (stereo unspecified),Population Apoptotic (%),[1],57%
same,Population Fragmented Nuclei (%),[1],19%
same,Population Healthy Nuclei (%),[1],67%
same,Population Hoechst High Intensity Objects (%),[1],10%
same,Population Membrane Permeable-Phenotype (%),[1],7%
same,Population Mitochondria Different-Phenotype (%),[1],17%
same,Population Mitotic Cells (%),[1],42%
same,Population Normal (%),[1],89%
same,Population Pyknosed Nuclei (%),[1],13%
same,Total Cell Count,[1],120
same,Population Apoptotic (%),[2],50%
same,Population Fragmented Nuclei (%),[2],18%
same,Population Healthy Nuclei (%),[2],68%
same,Population Hoechst High Intensity Objects (%),[2],7%
same,Population Membrane Permeable-Phenotype (%),[2],9%
same,Population Mitochondria Different-Phenotype (%),[2],12%
same,Population Mitotic Cells (%),[2],50%
same,Population Normal (%),[2],92%
same,Population Pyknosed Nuclei (%),[2],12%
same,Population Tubulin-Different-Phenotype (%),[2],15%
same,Total Cell Count,[2],78
same,Population Apoptotic (%),[3],50%
same,Population Healthy Nuclei (%),[3],67%
same,Population Hoechst High Intensity Objects (%),[3],8%
same,Population Membrane Permeable-Phenotype (%),[3],46%
same,Population Mitotic Cells (%),[3],50%
same,Population Normal (%),[3],91%
same,Population Pyknosed Nuclei (%),[3],21%
same,Total Cell Count,[3],116
same,Population Apoptotic (%),[4],71%
same,Population Fragmented Nuclei (%),[4],10%
same,Population Healthy Nuclei (%),[4],78%
same,Population Hoechst High Intensity Objects (%),[4],4%
same,Population Membrane Permeable-Phenotype (%),[4],47%
same,Population Mitochondria Different-Phenotype (%),[4],96%
same,Population Mitotic Cells (%),[4],28%
same,Population Normal (%),[4],95%
same,Population Pyknosed Nuclei (%),[4],10%
same,Population Tubulin-Different-Phenotype (%),[4],100%
same,Total Cell Count,[4],52
same,Population Apoptotic (%),[5],44%
same,Population Fragmented Nuclei (%),[5],17%
same,Population Healthy Nuclei (%),[5],68%
same,Population Hoechst High Intensity Objects (%),[5],7%
same,Population Membrane Permeable-Phenotype (%),[5],5%
same,Population Mitochondria Different-Phenotype (%),[5],14%
same,Population Mitotic Cells (%),[5],55%
same,Population Normal (%),[5],92%
same,Population Pyknosed Nuclei (%),[5],14%
same,Population Tubulin-Different-Phenotype (%),[5],12%
same,Total Cell Count,[5],130
same,Population Apoptotic (%),[6],33%
same,Population Fragmented Nuclei (%),[6],5%
same,Population Healthy Nuclei (%),[6],88%
same,Population Hoechst High Intensity Objects (%),[6],10%
same,Population Membrane Permeable-Phenotype (%),[6],10%
same,Population Mitochondria Different-Phenotype (%),[6],15%
same,Population Mitotic Cells (%),[6],66%
same,Population Normal (%),[6],89%
same,Population Pyknosed Nuclei (%),[6],5%
same,Population Tubulin-Different-Phenotype (%),[6],21%
same,Total Cell Count,[6],85
same,Population Apoptotic (%),[7],67%
same,Population Fragmented Nuclei (%),[7],16%
same,Population Healthy Nuclei (%),[7],55%
same,Population Hoechst High Intensity Objects (%),[7],8%
same,Population Membrane Permeable-Phenotype (%),[7],48%
same,Population Mitochondria Different-Phenotype (%),[7],98%
same,Population Mitotic Cells (%),[7],32%
same,Population Normal (%),[7],91%
same,Population Pyknosed Nuclei (%),[7],28%
same,Population Tubulin-Different-Phenotype (%),[7],100%
same,Total Cell Count,[7],137
same,Population Apoptotic (%),[8],66%
same,Population Fragmented Nuclei (%),[8],8%
same,Population Healthy Nuclei (%),[8],62%
same,Population Hoechst High Intensity Objects (%),[8],6%
same,Population Membrane Permeable-Phenotype (%),[8],64%
same,Population Mitochondria Different-Phenotype (%),[8],100%
same,Population Mitotic Cells (%),[8],33%
same,Population Normal (%),[8],93%
same,Population Pyknosed Nuclei (%),[8],29%
same,Total Cell Count,[8],58
same,Population Apoptotic (%),[9],62%
same,Population Fragmented Nuclei (%),[9],14%
same,Population Healthy Nuclei (%),[9],75%
same,Population Hoechst High Intensity Objects (%),[9],7%
same,Population Membrane Permeable-Phenotype (%),[9],4%
same,Population Mitochondria Different-Phenotype (%),[9],11%
same,Population Mitotic Cells (%),[9],37%
same,Population Normal (%),[9],92%
same,Population Pyknosed Nuclei (%),[9],9%
same,Population Tubulin-Different-Phenotype (%),[9],9%
same,Total Cell Count,[9],127
same,Population Apoptotic (%),[10],60%
same,Population Fragmented Nuclei (%),[10],8%
same,Population Healthy Nuclei (%),[10],84%
same,Population Hoechst High Intensity Objects (%),[10],4%
same,Population Membrane Permeable-Phenotype (%),[10],6%
same,Population Mitochondria Different-Phenotype (%),[10],13%
same,Population Mitotic Cells (%),[10],40%
same,Population Normal (%),[10],96%
same,Population Pyknosed Nuclei (%),[10],6%
same,Population Tubulin-Different-Phenotype (%),[10],16%
same,Total Cell Count,[10],78
same,Population Apoptotic (%),[11],57%
same,Population Fragmented Nuclei (%),[11],20%
same,Population Healthy Nuclei (%),[11],44%
same,Population Hoechst High Intensity Objects (%),[11],14%
same,Population Membrane Permeable-Phenotype (%),[11],65%
same,Population Mitochondria Different-Phenotype (%),[11],93%
same,Population Mitotic Cells (%),[11],42%
same,Population Normal (%),[11],85%
same,Population Pyknosed Nuclei (%),[11],34%
same,Population Tubulin-Different-Phenotype (%),[11],100%
same,Total Cell Count,[11],179
same,Population Apoptotic (%),[12],71%
same,Population Fragmented Nuclei (%),[12],17%
same,Population Healthy Nuclei (%),[12],50%
same,Population Hoechst High Intensity Objects (%),[12],8%
same,Population Membrane Permeable-Phenotype (%),[12],76%
same,Population Mitochondria Different-Phenotype (%),[12],100%
same,Population Mitotic Cells (%),[12],28%
same,Population Normal (%),[12],91%
same,Population Pyknosed Nuclei (%),[12],31%
same,Total Cell Count,[12],75
